Where “and” joins values, the source holds several entries; their conditions need not be identical. Identical values can stand only once.
Key:
[1] = organism: Cavia porcellus; experiment: Allergic contact dermatitis in guinea pig at 3.8 umol (5 injections) and expressed as number of animals reading with a test intensity of 0.5; format: functional
How it was run: (§1)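 Sensitization by the FCAT method with five injections: the first sensitization was boosted by two injections of alkylcyclohexanediol in Freund complete adjuvant 1 week after the first test. Open epicutaneous challenge used the stated dose in ethanol, read at 48 h on a 0–3 erythema/swelling scale. Irritation thresholds were set on FCA-injected controls, with groups of eight per experiment.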

[2] = organism: Cavia porcellus; experiment: Allergic contact dermatitis in guinea pig at 3.8 umol (3 injections) and expressed as number of animals reading with a test intensity of 0; format: functional
How it was run: (§2)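 Guinea pigs sensitized with the alkylcyclohexanediol in Freund complete adjuvant (3-injection schedule per curator). Elicitation by open epicutaneous test of the dose in ethanol. Read at 48 h on a scale: 0 none, 0.5 slight partial erythema, 1 erythema over the whole area, 2 erythema plus swelling, 3 swelling well beyond the area. FCA-treated control groups of eight animals.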

[3] = organism: Cavia porcellus; experiment: Allergic contact dermatitis in guinea pig at 3.8 umol (3 injections) and expressed as number of animals reading with a test intensity of 2; format: functional; how it was run: as §2
[4] = organism: Cavia porcellus; experiment: Allergic contact dermatitis in guinea pig at 3.8 umol (5 injections) and expressed as number of animals reading with a test intensity of 1; format: functional; how it was run: as §1
[5] = organism: Cavia porcellus; experiment: Allergic contact dermatitis in guinea pig at 7.6 umol (3 injections) and expressed as number of animals reading with a test intensity of 1; format: functional; how it was run: as §2
[6] = organism: Cavia porcellus; experiment: Ability to induce allergic contact dermatitis in guinea pig at 7.6 umol (3 injections) and expressed as average skin reaction; format: functional; how it was run: as §2
[7] = organism: Cavia porcellus; experiment: Ability to induce allergic contact dermatitis in guinea pig at 3.8 umol (3 injections)of the compound and expressed as no. of positive animals out of 16; format: functional; how it was run: as §2
[8] = organism: Cavia porcellus; experiment: Allergic contact dermatitis in guinea pig at 7.6 umol (3 injections) and expressed as number of animals reading with a test intensity of 0.5; format: functional; how it was run: as §2
[9] = organism: Cavia porcellus; experiment: Ability to induce allergic contact dermatitis in guinea pig at 3.8 umol (3 injections) and expressed as average skin reaction; format: functional; how it was run: as §2
[10] = organism: Cavia porcellus; experiment: Ability to induce allergic contact dermatitis in guinea pig at 3.8 umol (5 injections)of the compound and expressed as no. of positive animals out of 16; format: functional
[11] = organism: Cavia porcellus; experiment: Allergic contact dermatitis in guinea pig at 3.8 umol (5 injections) and expressed as number of animals reading with a test intensity of 0; format: functional; how it was run: as §1
[12] = organism: Cavia porcellus; experiment: Ability to induce allergic contact dermatitis in guinea pig at 3.8 umol (5 injections) and expressed as average skin reaction; format: functional; how it was run: as §1
[13] = organism: Cavia porcellus; experiment: Allergic contact dermatitis in guinea pig at 7.6 umol (5 injections) and expressed as number of animals reading with a test intensity of 0.5; format: functional; how it was run: as §1
[14] = organism: Cavia porcellus; experiment: Ability to induce allergic contact dermatitis in guinea pig at 7.6 umol (5 injections)of the compound and expressed as no. of positive animals out of 16; format: functional
[15] = organism: Cavia porcellus; experiment: Allergic contact dermatitis in guinea pig at 3.8 umol (5 injections) and expressed as number of animals reading with a test intensity of 2; format: functional; how it was run: as §1
[16] = organism: Cavia porcellus; experiment: Allergic contact dermatitis in guinea pig at 7.6 umol (5 injections) and expressed as number of animals reading with a test intensity of 2; format: functional; how it was run: as §1
[17] = organism: Cavia porcellus; experiment: Allergic contact dermatitis in guinea pig at 7.6 umol (3 injections) and expressed as number of animals reading with a test intensity of 0; format: functional; how it was run: as §2
[18] = organism: Cavia porcellus; experiment: Ability to induce allergic contact dermatitis in guinea pig at 7.6 umol (3 injections)of the compound and expressed as no. of positive animals out of 16; format: functional; how it was run: as §2
[19] = organism: Cavia porcellus; experiment: Allergic contact dermatitis in guinea pig at 3.8 umol (3 injections) and expressed as number of animals reading with a test intensity of 1; format: functional; how it was run: as §2
[20] = organism: Cavia porcellus; experiment: Allergic contact dermatitis in guinea pig at 3.8 umol (3 injections) and expressed as number of animals reading with a test intensity of 0.5; format: functional; how it was run: as §2
[21] = organism: Cavia porcellus; experiment: Ability to induce allergic contact dermatitis in guinea pig at 3.8 umol (5 injections) and expressed as no. of positive animals out of 8; format: functional; how it was run: as §1
[22] = organism: Cavia porcellus; experiment: Ability to induce allergic contact dermatitis in guinea pig at 7.6 umol (3 injections)of the compound and expressed as no. of positive animals out of 8; format: functional; how it was run: as §2
[23] = organism: Cavia porcellus; experiment: Allergic contact dermatitis in guinea pig at 7.6 umol (3 injections) and expressed as number of animals reading with a test intensity of 2; format: functional; how it was run: as §2
[24] = organism: Cavia porcellus; experiment: Ability to induce allergic contact dermatitis in guinea pig at 3.8 umol (3 injections)of the compound and expressed as no. of positive animals out of 8; format: functional; how it was run: as §2
[25] = organism: Cavia porcellus; experiment: (§3) Ability to induce allergic contact dermatitis in guinea pig at 7.6 umol (5 injections) and expressed as average skin reaction; format: functional; how it was run: as §1
[26] = organism: Cavia porcellus; experiment: Allergic contact dermatitis in guinea pig at 14 umol (3 injections) and expressed as number of animals reading with a test intensity of 2; format: functional; how it was run: as §2
[27] = organism: Cavia porcellus; experiment: Allergic contact dermatitis in guinea pig at 14 umol (5 injections) and expressed as number of animals reading with a test intensity of 0; format: functional; how it was run: as §1
[28] = organism: Cavia porcellus; experiment: Allergic contact dermatitis in guinea pig at 14 umol (5 injections) and expressed as number of animals reading with a test intensity of 2; format: functional; how it was run: as §1
[29] = organism: Cavia porcellus; experiment: Ability to induce allergic contact dermatitis in guinea pig at 14 umol (5 injections)of the compound and expressed as no. of positive animals out of 8; format: functional; how it was run: as §1
[30] = organism: Cavia porcellus; experiment: Allergic contact dermatitis in guinea pig at 14 umol (5 injections) and expressed as number of animals reading with a test intensity of 1; format: functional; how it was run: as §1
[31] = organism: Cavia porcellus; experiment: (§4) Allergic contact dermatitis in guinea pig at 7.6 umol (5 injections) and expressed as number of animals reading with a test intensity of 1; format: functional; how it was run: as §1
[32] = organism: Cavia porcellus; experiment: Ability to induce allergic contact dermatitis in guinea pig at 14 umol (5 injections) and expressed as average skin reaction; format: functional; how it was run: as §1
[33] = organism: Cavia porcellus; experiment: Ability to induce allergic contact dermatitis in guinea pig at 14 umol (3 injections) and expressed as average skin reaction; format: functional; how it was run: as §2
[34] = organism: Cavia porcellus; experiment: Allergic contact dermatitis in guinea pig at 14 umol (3 injections) and expressed as number of animals reading with a test intensity of 0; format: functional; how it was run: as §2
[35] = organism: Cavia porcellus; experiment: Ability to induce allergic contact dermatitis in guinea pig at 14 umol (3 injections)of the compound and expressed as no. of positive animals out of 8; format: functional; how it was run: as §2
[36] = organism: Cavia porcellus; experiment: Allergic contact dermatitis in guinea pig at 14 umol (3 injections) and expressed as number of animals reading with a test intensity of 0.5; format: functional; how it was run: as §2
[37] = organism: Cavia porcellus; experiment: as §3; format: functional; how it was run: as §1; remark: listed apart in the source
[38] = organism: Cavia porcellus; experiment: as §4; format: functional; how it was run: as §1; remark: listed apart in the source
[39] = organism: Cavia porcellus; experiment: Allergic contact dermatitis in guinea pig at 14 umol (3 injections) and expressed as number of animals reading with a test intensity of 1; format: functional; how it was run: as §2
[40] = organism: Cavia porcellus; experiment: Ability to induce allergic contact dermatitis in guinea pig at 7.6 umol (5 injections)of the compound and expressed as no. of positive animals out of 8; format: functional; how it was run: as §1
[41] = organism: Cavia porcellus; experiment: Allergic contact dermatitis in guinea pig at 14 umol (5 injections) and expressed as number of animals reading with a test intensity of 0.5; format: functional; how it was run: as §1
[42] = organism: Cavia porcellus; experiment: Ability to induce allergic contact dermatitis in guinea pig at 3.8 umol (3 injections)of the compound and expressed as no. of positive animals out of 8
[43] = organism: Cavia porcellus; experiment: Allergic contact dermatitis in guinea pig at 7.6 umol (5 injections) and expressed as number of animals reading with a test intensity of 0; format: functional; how it was run: as §1
[44] = organism: Cavia porcellus; experiment: Ability to induce allergic contact dermatitis in guinea pig at 3.8 umol (5 injections)of the compound and expressed as no. of positive animals out of 8; format: functional; how it was run: as §1

SMILES	No. of animals [1]	No. of animals [2]	No. of animals [3]	No. of animals [4]	No. of animals [5]	Average skin reaction [6]	No. of animals [8]	Average skin reaction [9]	No. of animals [11]	Average skin reaction [12]	No. of animals [13]	No. of animals [15]	No. of animals [16]	No. of animals [17]	No. of animals [19]	No. of animals [20]	also measured
CCCCCCCCCCCCCCC[C@H]1CCC[C@@H](O)[C@@H]1O	4	4	0	9	12	0.8	2	0.5	2	0.8	2 and 1	1	0	2	4	8	No. of positive animals [7]: 12; No. of positive animals [10]: 14; No. of positive animals [14]: 15; No. of positive animals [18]: 14
CCCCCCCCCCCCCCC[C@H]1CCC[C@H](O)[C@@H]1O	4	3	0	2	1	0.5	6	0.3	2	0.5	2 and 1	0	0	1	0	5	No. of positive animals [21]: 6; No. of positive animals [22]: 7; No. of animals [23]: 0; No. of positive animals [24]: 5
CCCCCCCCCC[C@H]1CCC[C@@H](O)[C@@H]1O	4	4	0	2	–	–	–	0.3	2	0.5	–	0	0	–	1	3	Average skin reaction [25]: 0.5; No. of animals [26]: 2; No. of animals [27]: 1; No. of animals [28]: 2; No. of positive animals [29]: 7; No. of animals [30]: 2; No. of animals [31]: 1; Average skin reaction [32]: 0.9; Average skin reaction [33]: 0.9; No. of animals [34]: 2; No. of positive animals [35]: 6; No. of animals [36]: 2; Average skin reaction [37]: 0.7; No. of animals [38]: 5; No. of animals [39]: 2; No. of positive animals [40]: 6 and 7; No. of animals [41]: 3; No. of positive animals [42]: 4; No. of animals [43]: 2 and 1; No. of positive animals [44]: 6

From ChEMBL document CHEMBL1123402, “Saturated analogues of poison ivy allergens. Synthesis of trans,trans- and cis,trans-3-alkyl-1,2-cyclohexanediols and sensitizing properties in allergic contact dermatitis” (1986)
